From ChEMBL document CHEMBL1131077, “3,5-Dihydro-4H-2,3-benzodiazepine-4-thiones: a new class of AMPA receptor antagonists” (J Med Chem, 1998)

Experiments:
[1] = Relative lipophilicity; type: physicochemical; details: TLC, acetone/water 2:1 mobile phase
Outline: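 Reversed-phase TLC on plates pre-dried 1 h at 105 °C, developed in acetone/water 2:1 (v/v); 1 µL of 3 mg/mL CHCl3 solution spotted. Rf averaged over five runs with varied spot positions; Rm = log[(1/Rf) − 1].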

[2] = Therapeutic index (TD50/ED50) from the clonic phase of the audiogenic seizures
Outline: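 Ratio of rotarod TD50 (Swiss mice, 30 min after ip dosing) to ED50 for clonic phase of audiogenic seizures in DBA/2 mice (30 min after ip dosing). Both values from Litchfield–Wilcoxon fits, in µmol/kg.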

Mus musculus [3] = organism: Mus musculus; assay: Anticonvulsant activity against audiogenic seizures in DBA/2 mice (value required to prevent clonic phases of seizures).; type: functional
Outline: (§1)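 DBA/2 mice (8–12 g, 22–25 days old, either sex), groups of 10, given drug or vehicle ip (50% DMSO/50% saline, 0.1 mL/10 g) 30 min before auditory stimulation; latency and incidence of seizure phases scored. ED50 per phase by Litchfield–Wilcoxon, at least 32 animals per value.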

Mus musculus [4] = organism: Mus musculus; assay: Anticonvulsant activity against audiogenic seizures in DBA/2 mice (value required to prevent tonic phases of seizures).; type: functional; outline: as §1
Mus musculus [5] = organism: Mus musculus; assay: (§2) Dose which induced 50% of mice to fall from the rotarod; type: functional
Outline: (§3)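 Male Swiss mice (20–26 g, 48–54 days old), groups of 10, pretrained on a 3 cm rotarod at 8 rpm; tested 30 min after ip dosing. Failure meant falling within 2 min. TD50 by Litchfield–Wilcoxon, at least 32 animals.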

Mus musculus [6] = assay: Anticonvulsant activity against tonic seizures induced by icv injection of AMPA in DBA/2 mice; type: functional; details: central
Mus musculus [7] = organism: Mus musculus; assay: Anticonvulsant activity against pentylenetetrazole (PTZ)-induced seizures in swiss mice; type: functional
Outline: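 Male Swiss mice (20–26 g, 42–48 days old) dosed ip in 50% DMSO/saline 45 min before PTZ 85 mg/kg sc (CD97); watched 30 min. Protection meant no clonic spasm lasting at least 5 s. ED50 by Litchfield–Wilcoxon.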

Mus musculus [8] = organism: Mus musculus; assay: Anticonvulsant activity against clonic phase of the audiogenic seizures after concomitant with flumazenil at 8.24 umol dose in DBA/2 mice; type: functional
Outline: (§4)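 DBA/2 mice (8–12 g, 22–25 days old, either sex) given test drug ip in 50% DMSO/50% saline together with flumazenil at the stated dose, then auditory stimulation 30 min after dosing; clonic or tonic phase scored in groups of 10. ED50 by Litchfield–Wilcoxon, at least 32 animals per value.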

Mus musculus [9] = assay: Anticonvulsant activity against clonic seizures induced by icv injection of AMPA in DBA/2 mice; type: functional; details: central
Mus musculus [10] = organism: Mus musculus; assay: Anticonvulsant activity against clonic phase of the audiogenic seizures after pretreatment with aniracetam in DBA/2 mice; type: functional
Outline: (§5)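 DBA/2 mice (8–12 g, 22–25 days old, either sex) pretreated with aniracetam, then given the benzodiazepine ip in 50% DMSO/50% saline; sound stimulation 30 min after dosing, with clonic or tonic phase scored. ED50 by Litchfield–Wilcoxon (at least 32 animals), compared with benzodiazepine alone.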

Mus musculus [11] = organism: Mus musculus; assay: Anticonvulsant activity against tonic phase of the audiogenic seizures after pretreatment with aniracetam in DBA/2 mice; type: functional; outline: as §5
Mus musculus [12] = organism: Mus musculus; assay: Anticonvulsant activity against maximal electroshock (MES ) seizures in swiss mice; type: functional
Outline: (§6)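 Swiss mice dosed ip (50% DMSO/saline) 45 min before ear-clip electroshock (50 mA, 20 ms pulses, 35 Hz, 400 ms). Protection taken as abolition of tonic hindlimb extension. Four to five doses, 8–10 mice each; ED50 by Litchfield–Wilcoxon.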

Mus musculus [13] = organism: Mus musculus; assay: Anticonvulsant activity against clonic phase of the audiogenic seizures after concomitant with flumazenil at 24.72 umol dose in DBA/2 mice; type: functional; outline: as §4
Mus musculus [14] = organism: Mus musculus; assay: Anticonvulsant activity against tonic phase of the audiogenic seizures after concomitant with flumazenil at 8.24 umol dose in DBA/2 mice; type: functional; outline: as §4
[15] = as §2; type: ADME; details: mouse, in vivo; outline: as §3
Mus musculus [16] = organism: Mus musculus; assay: Anticonvulsant activity against tonic phase of the audiogenic seizures after concomitant with flumazenil at 24.72 umol dose in DBA/2 mice; type: functional; outline: as §4
Mus musculus [17] = organism: Mus musculus; assay: Anticonvulsant activity against maximal electroshock (MES) seizures in swiss mice; type: functional; outline: as §6

Compound	Rm [1]	selectivity ratio [2]	ED50 (Mus musculus [3]) [µmol/kg]	ED50 (Mus musculus [4]) [µmol/kg]	TD50 (Mus musculus [5]) [µmol/kg]	also measured
COc1cc2c(cc1OC)C(c1ccc(Br)cc1)=NN=C(S)C2	0.269	1.4	52.1	33.3	73	–
COc1cc2c(cc1OC)C(c1ccc(Br)cc1)=NNC(=O)C2	0.035	–	–	–	226	–
COc1cc2c(cc1OC)C(c1ccc(N)cc1)=NN=C(S)C2	-0.308	6.76	6.3	3.3	–	ED50 (Mus musculus [6]): 11.9 µmol/kg; ED50 (Mus musculus [7]): 15.4 µmol/kg; ED50 (Mus musculus [8]): 6.9 µmol/kg; ED50 (Mus musculus [9]): 17.1 µmol/kg; ED50 (Mus musculus [10]): 46.1 µmol/kg; ED50 (Mus musculus [11]): 38.5 µmol/kg; ED50 (Mus musculus [12]): 7.75 µmol/kg; ED50 (Mus musculus [13]): 7.1 µmol/kg; ED50 (Mus musculus [14]): 3.24 µmol/kg; TD50 [15]: 42.6 µmol/kg; ED50 (Mus musculus [16]): 3.22 µmol/kg
COc1cc2c(cc1OC)C(c1ccc(Cl)cc1)=NNC(=O)C2	0.012	–	–	–	240	–
COc1cc2c(cc1OC)C(c1ccc([N+](=O)[O-])cc1)=NNC(=O)C2	-0.113	–	–	–	–	–
COc1cc2c(cc1OC)C(c1ccc([N+](=O)[O-])cc1)=NN(C)C(=O)C2	0.11	–	–	–	–	–
COc1cc2c(cc1OC)C(c1ccc(Cl)cc1)=NN=C(S)C2	0.244	3.26	82.4	55	193	–
COc1cc2c(cc1OC)C(c1cccc(N)c1)=NNC(=O)C2	-0.542	–	–	–	51.5	–
COc1cc2c(cc1OC)C(c1cccc(N)c1)=NN=C(S)C2	-0.259	4.08	18.8	9.1	76.7	–
COc1cc2c(cc1OC)C(c1ccc([N+](=O)[O-])cc1)=NN=C(S)C2	0.122	–	93.4	69.8	> 150	–
COc1cc2c(cc1OC)C(c1cccc([N+](=O)[O-])c1)=NNC(=O)C2	-0.135	–	–	–	–	–
COc1cc2c(cc1OC)C(c1ccccc1)=NN(C)C(=O)C2	-0.003	–	–	–	154	–
COc1cc2c(cc1OC)C(c1cccc([N+](=O)[O-])c1)=NN=C(S)C2	0.092	–	–	–	–	–
CC1=NN=C(c2ccc(N)cc2)c2cc3c(cc2C1)OCO3 [GYKI-52466]	-0.308	–	–	–	–	–
COc1cc2c(cc1OC)C(c1ccccc1)=NNC(=O)C2	-0.244	–	33.9	–	–	–
COc1cc2c(cc1OC)C(c1ccccc1)=NN=C(S)C2	0.014	5.02	19.7	15	–	ED50 (Mus musculus [6]): 31.1 µmol/kg; ED50 (Mus musculus [7]): 33.7 µmol/kg; ED50 (Mus musculus [8]): 22.4 µmol/kg; ED50 (Mus musculus [9]): 43.1 µmol/kg; ED50 (Mus musculus [10]): 98 µmol/kg; ED50 (Mus musculus [11]): 69.1 µmol/kg; ED50 (Mus musculus [17]): 27.8 µmol/kg; ED50 (Mus musculus [13]): 19.3 µmol/kg; ED50 (Mus musculus [14]): 13.6 µmol/kg; TD50 [15]: 98.9 µmol/kg; ED50 (Mus musculus [16]): 12.6 µmol/kg

Now from value to compound, other results behind:

Rm [1]	Compound	selectivity ratio [2]	ED50 (Mus musculus [3]) [µmol/kg]	ED50 (Mus musculus [4]) [µmol/kg]	TD50 (Mus musculus [5]) [µmol/kg]	also measured
-0.072	COc1cc2c(cc1OC)C(c1ccc(N)cc1)=NN(C)C(=S)C2	4.35	29.8	20.3	130	–
0.282	COc1cc2c(cc1OC)C(c1ccccc1)=NN(C)C(=S)C2	3.17	30.6	24.7	97.1	–
0.263	COc1cc2c(cc1OC)C(c1ccc(Br)cc1)=NN(C)C(=O)C2	–	–	–	–	–
0.575	COc1cc2c(cc1OC)C(c1ccc(Br)cc1)=NN(C)C(=S)C2	–	105	60.4	–	–
-0.421	COc1cc2c(cc1OC)C(c1ccc(N)cc1)=NN(C)C(=O)C2	–	–	–	159	–
-0.63	COc1cc2c(cc1OC)C(c1ccc(N)cc1)=NNC(=O)C2	–	–	–	–	ED50 (Mus musculus [10]): 65.4 µmol/kg
0.333	COc1cc2c(cc1OC)C(c1ccc([N+](=O)[O-])cc1)=NN(C)C(=S)C2	–	103	81.5	–	–
